Assay results taken from ChEMBL document CHEMBL1275278, “Synthesis and pharmacological evaluation of clubbed isopropylthiazole derived triazolothiadiazoles, triazolothiadiazines and mannich bases as potential antimicrobial and antitubercular agents” (Eur J Med Chem, 2010).
≈ marks a conversion by molar mass, not a printed value.

Experiments:
Saccharomyces cerevisiae = experiment: Antifungal activity against Saccharomyces cerevisiae ATCC 9763 after 24 hrs by broth microdilution method; format: functional; conditions: ATCC 9763, 24 h
Pseudomonas aeruginosa = experiment: Antibacterial activity against Pseudomonas aeruginosa ATCC 10145 after 24 hrs by broth microdilution method; format: functional; conditions: ATCC 10145, 24 h
How it was run: (§1)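 Broth dilution in Mueller-Hinton broth. Tubes inoculated at 10⁵ cfu/mL and incubated 37 °C for 24 h. MIC taken as lowest concentration completely inhibiting growth. Media and media-plus-DMSO growth controls; ciprofloxacin and norfloxacin as reference standards.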

Escherichia coli = experiment: Antibacterial activity against Escherichia coli ATCC 10536 after 24 hrs by broth microdilution method; format: functional; conditions: ATCC 10536, 24 h; how it was run: as §1
Klebsiella pneumoniae = experiment: Antibacterial activity against Klebsiella pneumoniae ATCC 10031 after 24 hrs by broth microdilution method; format: functional; conditions: ATCC 10031, 24 h; how it was run: as §1
Bacillus subtilis = experiment: Antibacterial activity against Bacillus subtilis ATCC 60511 after 24 hrs by broth microdilution method; format: functional; conditions: ATCC 60511, 24 h; how it was run: as §1
Enterococcus faecalis = experiment: Antibacterial activity against Streptococcus faecalis ATCC 14506 after 24 hrs by broth microdilution method; format: functional; conditions: ATCC 14506, 24 h; how it was run: as §1
Staphylococcus aureus = experiment: Antibacterial activity against Staphylococcus aureus ATCC 11632 after 24 hrs by broth microdilution method; format: functional; conditions: ATCC 11632, 24 h; how it was run: as §1
Candida tropicalis = experiment: Antifungal activity against Candida tropicalis ATCC 1369 after 24 hrs by broth microdilution method; format: functional; conditions: ATCC 1369, 24 h
Aspergillus niger = experiment: Antifungal activity against Aspergillus niger ATCC 6275 after 24 hrs by broth microdilution method; format: functional; conditions: ATCC 6275, 24 h
[1] = test system: Mycobacterium tuberculosis; experiment: Antimycobacterial activity against Mycobacterium tuberculosis H37Rv after 21 days by broth dilution assay; format: functional; conditions: 504 h
How it was run: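 Frozen culture in Middlebrook 7H9 broth with 10% albumin-dextrose-catalase and 0.2% glycerol, thawed and diluted in broth to 10⁵ cfu/mL. Compounds dissolved in DMSO, twofold diluted in broth; final DMSO 1.3%. Tubes inoculated, incubated at 37 °C. Growth compared visually against drug-free and drug- and inoculum-free controls and isoniazid. MIC = lowest concentration inhibiting ≥99% of the starting bacterial population.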

[2] = Cytotoxicity against human A549 cells assessed as cell viability at 250 uM by MTT assay relative to control; format: cell-based; conditions: read-out: Activity
How it was run: (§2)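 A549 lung adenocarcinoma cells grown with fetal bovine serum. Compounds held as 10 mM DMSO stocks at −20 °C and diluted in culture medium before treatment (50–250 µM). Viability read by MTT assay against untreated cells and DMSO vehicle control. Two experiments, each with triplicate readings.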

A549 = experiment: Cytotoxicity against human A549 cells assessed as cell viability at 250 uM by MTT assay; format: cell-based; conditions: a549, 250 µM; how it was run: as §2

Compound	MIC (Saccharomyces cerevisiae) [µg/mL]	MIC (Pseudomonas aeruginosa) [µg/mL]	MIC (Escherichia coli) [µg/mL]	MIC (Klebsiella pneumoniae) [µg/mL]	MIC (Bacillus subtilis) [µg/mL]	MIC (Enterococcus faecalis) [µg/mL]	MIC (Staphylococcus aureus) [µg/mL]	MIC (Candida tropicalis) [µg/mL]	MIC (Aspergillus niger) [µg/mL]	MIC [1] [µg/mL]	viability at 250 µM [2] [%]	Activity (A549)
COc1ccc(C2=Nn3c(nnc3-c3nc(C(C)C)cs3)SC2)cc1	16 (≈ 43.1 µM)	8 (≈ 21.5 µM)	16 (≈ 43.1 µM)	16 (≈ 43.1 µM)	8 (≈ 21.5 µM)	4 (≈ 10.8 µM)	8 (≈ 21.5 µM)	31.2 (≈ 84.1 µM)	16 (≈ 43.1 µM)	4 (≈ 10.8 µM)	50	–
CC(C)c1csc(-c2n[nH]c(=S)n2NC(=O)c2ccc(O)cc2)n1	31.2 (≈ 86.5 µM)	31.2 (≈ 86.5 µM)	31.2 (≈ 86.5 µM)	31.2 (≈ 86.5 µM)	31.2 (≈ 86.5 µM)	62.5 (≈ 173 µM)	125 (≈ 346 µM)	125 (≈ 346 µM)	125 (≈ 346 µM)	62.5 (≈ 173 µM)	–	–
CC(C)c1csc(-c2n[nH]c(=S)n2NC(=O)c2ccccc2)n1	62.5 (≈ 181 µM)	16 (≈ 46.3 µM)	31.2 (≈ 90.5 µM)	125 (≈ 362 µM)	31.2 (≈ 90.5 µM)	31.2 (≈ 90.5 µM)	16 (≈ 46.3 µM)	31.2 (≈ 90.5 µM)	16 (≈ 46.3 µM)	16 (≈ 46.3 µM)	–	–
CC(C)c1csc(-c2nnc3n2NC(c2ccc(F)cc2F)S3)n1 (stereo not given)	62.5 (≈ 171 µM)	16 (≈ 43.8 µM)	16 (≈ 43.8 µM)	31.2 (≈ 85.5 µM)	4 (≈ 10.9 µM)	4 (≈ 10.9 µM)	8 (≈ 21.9 µM)	125 (≈ 342 µM)	31.2 (≈ 85.5 µM)	4 (≈ 10.9 µM)	–	Toxic
COc1ccc(C(=O)Nn2c(-c3nc(C(C)C)cs3)n[nH]c2=S)cc1	4 (≈ 10.7 µM)	8 (≈ 21.3 µM)	8 (≈ 21.3 µM)	16 (≈ 42.6 µM)	62.5 (≈ 166 µM)	125 (≈ 333 µM)	62.5 (≈ 166 µM)	8 (≈ 21.3 µM)	16 (≈ 42.6 µM)	16 (≈ 42.6 µM)	50	–
CC(C)c1csc(-c2nn(CN3CCN(C)CC3)c(=S)o2)n1	62.5 (≈ 184 µM)	16 (≈ 47.1 µM)	31.2 (≈ 92 µM)	16 (≈ 47.1 µM)	31.2 (≈ 92 µM)	31.2 (≈ 92 µM)	62.5 (≈ 184 µM)	31.2 (≈ 92 µM)	16 (≈ 47.1 µM)	16 (≈ 47.1 µM)	–	–
CC(C)c1csc(-c2nnc3sc(S)nn23)n1	16 (≈ 56.5 µM)	31.2 (≈ 110 µM)	62.5 (≈ 221 µM)	31.2 (≈ 110 µM)	16 (≈ 56.5 µM)	31.2 (≈ 110 µM)	125 (≈ 441 µM)	8 (≈ 28.2 µM)	16 (≈ 56.5 µM)	31.2 (≈ 110 µM)	–	–
CC(C)c1csc(-c2nn(CN3CCOCC3)c(=S)n2/N=C/c2ccc(N(C)C)cc2)n1	62.5 (≈ 133 µM)	31.2 (≈ 66.3 µM)	31.2 (≈ 66.3 µM)	31.2 (≈ 66.3 µM)	16 (≈ 33.9 µM)	31.2 (≈ 66.3 µM)	16 (≈ 33.9 µM)	31.2 (≈ 66.3 µM)	16 (≈ 33.9 µM)	16 (≈ 33.9 µM)	–	–
COc1cc(/C=N/n2c(-c3nc(C(C)C)cs3)nn(CN3CCN(C)CC3)c2=S)cc(OC)c1OC	125 (≈ 235 µM)	31.2 (≈ 58.8 µM)	8 (≈ 15 µM)	16 (≈ 30.1 µM)	4 (≈ 7.52 µM)	8 (≈ 15 µM)	16 (≈ 30.1 µM)	62.5 (≈ 118 µM)	16 (≈ 30.1 µM)	8 (≈ 15 µM)	50	–
CC(C)c1csc(-c2nn(CN3CCOCC3)c(=S)n2/N=C/c2ccccc2Cl)n1	125 (≈ 270 µM)	62.5 (≈ 135 µM)	62.5 (≈ 135 µM)	16 (≈ 34.6 µM)	125 (≈ 270 µM)	62.5 (≈ 135 µM)	31.2 (≈ 67.5 µM)	125 (≈ 270 µM)	31.2 (≈ 67.5 µM)	31.2 (≈ 67.5 µM)	–	–
CC(C)c1csc(-c2nnc3n2N=C(c2ccc(O)cc2)CS3)n1	16 (≈ 44.8 µM)	62.5 (≈ 175 µM)	31.2 (≈ 87.4 µM)	16 (≈ 44.8 µM)	31.2 (≈ 87.4 µM)	31.2 (≈ 87.4 µM)	62.5 (≈ 175 µM)	31.2 (≈ 87.4 µM)	31.2 (≈ 87.4 µM)	125 (≈ 350 µM)	–	–
CC(C)c1csc(-c2nnc3n2NC(c2ccccc2Cl)S3)n1 (stereo not given)	125 (≈ 344 µM)	62.5 (≈ 172 µM)	62.5 (≈ 172 µM)	31.2 (≈ 85.9 µM)	125 (≈ 344 µM)	31.2 (≈ 85.9 µM)	31.2 (≈ 85.9 µM)	16 (≈ 44 µM)	31.2 (≈ 85.9 µM)	62.5 (≈ 172 µM)	–	–
CC(C)c1csc(-c2nnc3n2N=C(c2ccc([N+](=O)[O-])cc2)CS3)n1	16 (≈ 41.4 µM)	125 (≈ 323 µM)	16 (≈ 41.4 µM)	31.2 (≈ 80.9 µM)	16 (≈ 41.4 µM)	125 (≈ 323 µM)	125 (≈ 323 µM)	31.2 (≈ 80.9 µM)	62.5 (≈ 162 µM)	31.2 (≈ 80.9 µM)	–	–
COc1ccc(/C=N/n2c(-c3nc(C(C)C)cs3)nn(CN3CCN(C)CC3)c2=S)cc1	16 (≈ 33.9 µM)	16 (≈ 33.9 µM)	31.2 (≈ 66.3 µM)	31.2 (≈ 66.3 µM)	8 (≈ 17 µM)	16 (≈ 33.9 µM)	31.2 (≈ 66.3 µM)	31.2 (≈ 66.3 µM)	31.2 (≈ 66.3 µM)	16 (≈ 33.9 µM)	–	–
Cc1ccc(C2=Nn3c(nnc3-c3nc(C(C)C)cs3)SC2)cc1	62.5 (≈ 176 µM)	8 (≈ 22.5 µM)	8 (≈ 22.5 µM)	8 (≈ 22.5 µM)	31.2 (≈ 87.9 µM)	31.2 (≈ 87.9 µM)	16 (≈ 45 µM)	31.2 (≈ 87.9 µM)	31.2 (≈ 87.9 µM)	16 (≈ 45 µM)	–	–
CC(C)c1csc(-c2nn(CN3CCN(C)CC3)c(=S)n2/N=C/c2ccc(N(C)C)cc2)n1	16 (≈ 33 µM)	31.2 (≈ 64.5 µM)	16 (≈ 33 µM)	4 (≈ 8.25 µM)	8 (≈ 16.5 µM)	4 (≈ 8.25 µM)	31.2 (≈ 64.5 µM)	31.2 (≈ 64.5 µM)	8 (≈ 16.5 µM)	4 (≈ 8.25 µM)	50	–
CC(C)c1csc(-c2nn(CN3CCOCC3)c(=S)o2)n1	31.2 (≈ 95.7 µM)	16 (≈ 49 µM)	31.2 (≈ 95.7 µM)	31.2 (≈ 95.7 µM)	16 (≈ 49 µM)	16 (≈ 49 µM)	31.2 (≈ 95.7 µM)	31.2 (≈ 95.7 µM)	62.5 (≈ 191 µM)	31.2 (≈ 95.7 µM)	–	–
CC(C)c1csc(-c2nnc3n2N=C(c2ccc(Br)cc2)CS3)n1	62.5 (≈ 149 µM)	62.5 (≈ 149 µM)	31.2 (≈ 74.3 µM)	16 (≈ 38.1 µM)	31.2 (≈ 74.3 µM)	31.2 (≈ 74.3 µM)	125 (≈ 297 µM)	31.2 (≈ 74.3 µM)	125 (≈ 297 µM)	62.5 (≈ 149 µM)	–	–
Cc1ccc(C(=O)Nn2c(-c3nc(C(C)C)cs3)n[nH]c2=S)cc1	62.5 (≈ 174 µM)	125 (≈ 348 µM)	62.5 (≈ 174 µM)	62.5 (≈ 174 µM)	62.5 (≈ 174 µM)	125 (≈ 348 µM)	62.5 (≈ 174 µM)	125 (≈ 348 µM)	62.5 (≈ 174 µM)	31.2 (≈ 86.9 µM)	–	–
